Published values from different studies.
Each line is one published result; the experiments were not run side by side.
PDGFRA V561D: Platelet-derived growth factor receptor alpha (PDGFRA, Homo sapiens, UniProt P16234, V561D)
PDGFRA: Platelet-derived growth factor receptor alpha (PDGFRA, Homo sapiens, UniProt P16234)
PDGFRA D842V: Platelet-derived growth factor receptor alpha (PDGFRA, Homo sapiens, UniProt P16234, D842V)

| Compound | target | effect on | action | technique | tested at | measurement | value |
| --- | --- | --- | --- | --- | --- | --- | --- |
| COc1cc(-c2cc(-c3ccc(N4CCNCC4)cc3)cnc2N)cc(OC)c1OC | Platelet-derived growth factor receptor alpha (PDGFRA, Homo sapiens, UniProt P16234, T674I) | enzyme activity | inhibitor |  | 1 µM | inhibition | 4% |
| CC/C(=N\NC(=O)NCc1cccc(O)c1)c1ccc(O)c(C)c1O | PDGFRA V561D | enzyme activity | inhibitor |  | 0.1 µM | inhibition | 0.9% |
| COc1ccc2c(c1)O[C@H](c1ccc(OC)c(OC)c1)C[C@@H]2NC(=O)C1(c2ccc3c(c2)OC(F)(F)O3)CC1 | PDGFRA | cell-free assay |  | competition with immobilised ligand | 1 µM | remaining binding | 87% |
| FC(F)(F)Oc1cccc(-c2cnc3ccc(-c4ccncc4)nn23)c1 | PDGFRA | enzyme activity | inhibitor | radiometric | 1 µM | activity vs control | 70% |
| COc1ccc2cc(OCC3(C(=O)O)CN(C(=O)c4ccc(F)cc4)C3)ccc2c1 | PDGFRA | cell-free assay |  | competition with immobilised ligand | 1 µM | remaining binding | 100% |
| CCN(CC)c1ccc(C2=NNC(=O)CC2C)cc1[N+](=O)[O-] (centres unmarked) | PDGFRA | enzyme activity | inhibitor |  | 10 µM | remaining activity | 91% |
| O=C(Nc1ccc(Oc2ccc(F)cc2)cc1)N1CCc2ncccc2[C@H]1c1ccc(F)cc1 | PDGFRA | cell-free assay |  | competition with immobilised ligand | 1 µM | remaining binding | 95% |
| Cc1cnc(NC2CCOCC2)nc1-n1cnc(C(=O)NC(CN)c2cc(F)cc(Cl)c2)c1 (centres unmarked) | PDGFRA | enzyme activity | inhibitor | radiometric | 1 µM | remaining activity | 94% |
| CCCOc1ccc(OC)c(F)c1C(=O)c1ccc(C(=O)N[C@@H]2CNC[C@H]2NC(=O)c2ccc3[nH]ncc3c2)cc1 | PDGFRA V561D | enzyme activity | inhibitor |  | 10 µM | remaining activity | 6% |
| Oc1ccc(-c2nc(-c3ccncc3)c(-c3ccc(F)cc3)[nH]2)cc1 | PDGFRA | cell-free assay |  |  | 0.5 µM | remaining signal | 98.8% |
| Cc1cc(NC(=O)c2cccc3cc(-c4cccc5[nH]nc(N)c45)ccc23)ccc1F | PDGFRA | enzyme activity | inhibitor |  | 0.1 µM | activity vs control | 92% |
| O=C(Nc1cnn(-c2csc(C(=O)NC3COC3)c2)c1)Nc1c(F)cccc1Cl | PDGFRA | enzyme activity | inhibitor |  | 5 µM | remaining activity | 107% |
| CC(C)(C)c1nc(-c2cccc(NS(=O)(=O)c3c(F)cccc3F)c2F)c(-c2ccnc(N)n2)s1 | PDGFRA | enzyme activity | inhibitor | radiometric | 1 µM | remaining activity | 103% |
| COc1cc2ncnc(Nc3ccc(Oc4ccccc4)cc3C)c2cc1OC | PDGFRA | enzyme activity | inhibitor |  | 1 µM | inhibition | 9% |
| CN(C)C(=O)Cn1cc(-c2nc([C@@](C)(c3ccc(-c4cnc(N)nc4)cc3)C3CC3)no2)cn1 | PDGFRA | cell-free assay |  | competition with immobilised ligand | 1 µM | remaining binding | 100% |
| O=C1NC(=O)c2cc(Nc3ccc(F)cc3)c(Nc3ccc(F)cc3)cc21 | PDGFRA | cell-free assay | inhibitor |  | 0.5 µM | remaining signal | 101% |
| CNC(=O)c1cc(Oc2ccc(NC(=O)Nc3ccc(Cl)c(C(F)(F)F)c3)cc2)ccn1 | PDGFRA D842V | enzyme activity | inhibitor |  | 0.3 µM | inhibition | 86% |
| CN1CCN(c2cnc3c(C4CCN(C(=O)c5ccc(OC(F)(F)F)cc5N)CC4)ncnc3c2)CC1 | PDGFRA | cell-free assay |  | competition with immobilised ligand | 1 µM | remaining binding | 100% |
| Cc1ccc(C(=O)NCc2ccsc2)cc1C#Cc1cn(C(C)C)c2ncnc(N)c12 | PDGFRA D842V | enzyme activity | inhibitor |  | 1 µM | activity vs control | 2% |
| CN(C)c1ncnc(-c2ccc3nc(Nc4cc(CN5CCN(C(=O)CC(F)(F)F)CC5)ccn4)[nH]c3c2)c1Cl | PDGFRA | cell-free assay |  | competition with immobilised ligand | 1 µM | remaining binding | 61% |
| CS(=O)(=O)CCNCc1ccc(-c2ccc3ncnc(Nc4ccc(OCc5cccc(F)c5)c(Cl)c4)c3c2)o1 | PDGFRA | cell-free assay |  |  | 0.5 µM | remaining signal | 108% |
| Cn1nc(C(=O)NCc2ccc(C(=O)O)cc2)cc1-c1ccc2[nH]ccc2c1 | PDGFRA | cell-free assay |  | competition with immobilised ligand | 0.1 µM | remaining binding | 100% |
| Cc1ccc(NC(=O)c2ccc(C)c(C(F)(F)F)c2)cc1C#Cc1nn(C2CCC(O)CC2)c2ncnc(N)c12 (centres unmarked) | PDGFRA | cell-free assay | inhibitor |  | 10 µM | remaining signal | 60% |
